From ChEMBL document CHEMBL3414420, “Synthesis of xanthohumol analogues and discovery of potent thioredoxin reductase inhibitor as potential anticancer agent” (J Med Chem, 2015)
Activity calls are given as the source filed them. No cut-off for these calls is given here.

Assays:
HepG2 = assay: Cytotoxicity against human HepG2 cells assessed as inhibition of cell proliferation after 72 hrs by MTT assay; type: functional, cell-based; details: HepG2, 72 h
Procedure, shortened: (§1)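 Cells, 5×10^3 per well, exposed in triplicate at 37 °C; DMSO-only wells as controls (0.1% v/v DMSO in all cell work). After 68 h, MTT (5 mg/mL stock) was added for a further 4 h. Overnight solubilisation at 37 °C in 10% SDS/5% isobutanol/0.1% HCl, then A570 read.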

A549 = assay: Cytotoxicity against human A549 cells assessed as inhibition of cell proliferation after 72 hrs by MTT assay; type: functional, cell-based; details: A549, 72 h; procedure, shortened: as §1
HeLa = assay: Cytotoxicity against human HeLa cells assessed as inhibition of cell proliferation after 72 hrs by MTT assay; type: functional, cell-based; procedure, shortened: as §1
[1] = biological target: Thioredoxin reductase 1 (Rattus norvegicus) (UniProt O89049); assay: In vitro inhibition of NADPH-reduced TrxR (unknown origin) after 2 hrs incubation by microplate reader
[2] = Cytotoxicity against human […] cells assessed as inhibition of cell proliferation after 72 hrs by MTT assay; type: functional, cell-based; procedure, shortened: as §1
[3] = Cytotoxicity against human HL60 cells assessed as inhibition of cell proliferation after 72 hrs by MTT assay; type: functional, cell-based; details: HL-60, 72 h; procedure, shortened: as §1
Thioredoxin reductase [4] = biological target: T1, Thioredoxin reductase (Homo sapiens, UniProt Q16881+Q9NNW7+Q86VQ6); assay: Inhibition of TrxR in human HeLa cells by Trx-mediated insulin reduction assay
Thioredoxin reductase [5] = biological target: T1, Thioredoxin reductase; assay: Inhibition of TrxR in human HeLa cells after 48 hrs by TRFS-green based fluorescence microscopy; type: cell-based
Procedure, shortened: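 Live HeLa cells exposed to compound for 44 h, then to TRFS-green (10 μM) for a further 4 h. Green fluorescence, which tracks cellular TrxR activity, imaged alongside phase contrast.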

Thioredoxin reductase [6] = biological target: T1, Thioredoxin reductase; assay: Inhibition of TrxR in human HeLa cells after 48 hrs by end point reduction assay; type: cell-based
Procedure, shortened: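 HeLa cells treated 48 h, lysed in RIPA buffer and protein measured by Bradford. Lysate (20 μg) incubated 30 min at 37 °C with 0.3 mM insulin, 660 μM NADPH and 15 μM E. coli Trx (pH 7.6). Stopped with DTNB in 6 M guanidine-HCl; A412 minus Trx-free blank, as % of DMSO control.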

[7] = In vitro inhibition of TrxR U498C mutant (unknown origin) up to 40 uM after 2 hrs incubation by microplate reader

Chain of Thioredoxin reductase 1 (Rattus norvegicus) (O89049 whole entry, looked up): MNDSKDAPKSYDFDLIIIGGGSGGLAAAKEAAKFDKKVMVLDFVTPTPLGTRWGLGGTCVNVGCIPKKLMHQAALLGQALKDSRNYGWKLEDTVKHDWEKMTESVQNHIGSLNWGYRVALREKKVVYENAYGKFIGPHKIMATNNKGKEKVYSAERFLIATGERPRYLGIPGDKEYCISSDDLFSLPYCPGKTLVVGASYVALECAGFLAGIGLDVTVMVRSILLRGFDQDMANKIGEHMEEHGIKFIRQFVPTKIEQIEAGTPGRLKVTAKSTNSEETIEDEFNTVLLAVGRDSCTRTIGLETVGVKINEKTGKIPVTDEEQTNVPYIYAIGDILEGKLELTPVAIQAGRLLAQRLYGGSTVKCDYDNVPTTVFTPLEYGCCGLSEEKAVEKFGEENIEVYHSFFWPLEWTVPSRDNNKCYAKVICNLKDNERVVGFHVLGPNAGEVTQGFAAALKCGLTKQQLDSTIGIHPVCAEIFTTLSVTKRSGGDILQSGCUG

Row | Structure (SMILES) | IC50 (HepG2) | IC50 (A549) | IC50 (HeLa) | also measured
1 | COc1ccccc1/C=C/C(=O)c1c(OC)cc(O)c(CC=C(C)C)c1O | 14.6 µM | 12.5 µM | 19.7 µM | 
2 | COc1cc(OC)c(OC)cc1/C=C/C(=O)c1c(OC)cc(O)c(CC=C(C)C)c1O | > 50 µM | 14.4 µM | > 50 µM | 
3 | COc1cc(OC)c(C(=O)/C=C/c2ccc(C)cc2)c(OC)c1 | 18.4 µM | 15 µM | 17 µM | 
4 | COc1cc(O)cc(O)c1C(=O)/C=C/c1ccc(O)cc1 [HELICHRYSETIN] | 40.2 µM | > 50 µM | 48.1 µM | 
5 | COc1ccc(/C=C/C(=O)c2c(OC)cc(O)c(CC=C(C)C)c2O)c(OC)c1OC | 14.8 µM | 18 µM | > 50 µM | 
6 | COc1cc(OC)c(C(=O)/C=C/c2cc(OC)c(OC)c(OC)c2)c(OC)c1 | 16.5 µM | 22.3 µM | 9.9 µM | 
7 | COc1cc(O)c(CC=C(C)C)c(O)c1C(=O)/C=C/c1cccc([N+](=O)[O-])c1 | 16.6 µM | 15 µM | 16.5 µM | 
8 | COc1cc(O)cc(O)c1C(=O)/C=C/c1ccc(Cl)cc1 | 12.2 µM | 18.2 µM | 17 µM | 
9 | COc1cc(/C=C/C(=O)c2c(OC)cc(O)c(CC=C(C)C)c2O)ccc1O | 21.7 µM | 11.8 µM | 33.8 µM | 
10 | COc1cc(/C=C/C(=O)c2c(O)cc(O)cc2OC)cc(OC)c1 | 17.6 µM | 34 µM | 13.3 µM | 
11 | COc1cc(OC)c(C(=O)/C=C/c2cc(OC)c(OC)cc2OC)c(OC)c1 | 23.8 µM | 45.1 µM | 40.5 µM | 
12 | COc1ccc(/C=C/C(=O)c2c(OC)cc(O)c(CC=C(C)C)c2O)cc1OC | 13.8 µM | 15.7 µM | 27.7 µM | 
13 | COc1cc(OC)c(C(=O)/C=C/c2ccccc2OC)c(OC)c1 | 16.3 µM | 19.8 µM | 19.6 µM | 
14 | COc1cc(/C=C/C(=O)c2c(O)cc(O)cc2OC)cc(OC)c1OC | 20.4 µM | 28.4 µM | 18.9 µM | 
15 | COc1cc(OC)c(C(=O)/C=C/c2ccc(C(F)(F)F)cc2)c(OC)c1 | 9.7 µM | 14.2 µM | 5.1 µM | inhibition [1]: Active; IC50 [2]: 15.7 µM; IC50 [3]: 6.5 µM
16 | COc1cc(OC)c(C(=O)/C=C/c2ccc(O)c(OC)c2)c(OC)c1 | 17 µM | 43.8 µM | 44.9 µM | 
17 | COc1cc(O)c(CC=C(C)C)c(O)c1C(=O)/C=C/c1ccc(O)c(O)c1 | 15.2 µM | 16.1 µM | 38.1 µM | 
18 | COc1cc(O)cc(O)c1C(=O)/C=C/c1ccc([N+](=O)[O-])cc1 | 41 µM | > 50 µM | > 50 µM | 
19 | COc1ccc(/C=C/C(=O)c2c(OC)cc(O)c(CC=C(C)C)c2O)cc1 | 32.4 µM | 38 µM | > 50 µM | 
20 | COc1ccc(/C=C/C(=O)c2c(O)cc(O)cc2OC)cc1OC | 18.5 µM | > 50 µM | 49.5 µM | 
21 | COc1cc(O)cc(O)c1C(=O)/C=C/c1cccc([N+](=O)[O-])c1 | 16.3 µM | 36.8 µM | 15.5 µM | inhibition [1]: Active; IC50 [2]: 20.1 µM; IC50 [3]: 5.9 µM

Row | Structure (SMILES) | IC50 (HepG2) | IC50 (A549) | IC50 (HeLa) | also measured
22 | COc1cc(OC)c(C(=O)/C=C/c2ccc(OC)c(OC)c2)c(OC)c1 | 11.6 µM | 39.1 µM | 18.1 µM | 
23 | COc1cc(O)c(CC=C(C)C)c(O)c1C(=O)/C=C/c1ccc(O)cc1 [XANTHOHUMOL] | 35 µM | 30.5 µM | 40.4 µM | IC50 (Thioredoxin reductase [4]): > 40 µM
24 | COc1cc(OC)c(C(=O)/C=C/c2ccc(OC)c(OC)c2OC)c(OC)c1 | > 50 µM | 44.3 µM | > 50 µM | 
25 | COc1cc(O)c(CC=C(C)C)c(O)c1C(=O)/C=C/c1ccc(Cl)cc1 | 10.1 µM | 11.8 µM | 16.5 µM | 
26 | COc1ccc(/C=C/C(=O)c2c(O)cc(O)cc2OC)cc1 | 18.1 µM | > 50 µM | 47.7 µM | 
27 | COc1cc(/C=C/C(=O)c2c(OC)cc(O)c(CC=C(C)C)c2O)cc(OC)c1OC | > 50 µM | > 50 µM | > 50 µM | 
28 | COc1cc(OC)c(OC)cc1/C=C/C(=O)c1c(O)cc(O)cc1OC | 18.7 µM | 34.2 µM | 37.8 µM | 
29 | COc1cc(OC)c(C(=O)/C=C/c2ccc(O)cc2)c(OC)c1 | 37 µM | 49.4 µM | 40.6 µM | 
30 | COc1cc(O)cc(O)c1C(=O)/C=C/c1ccc(C(F)(F)F)cc1 | 14.1 µM | 15.4 µM | 9.5 µM | 
31 | COc1cc(O)c(CC=C(C)C)c(O)c1C(=O)/C=C/c1ccc([N+](=O)[O-])cc1 | 12.4 µM | 31.2 µM | 29.7 µM | 
32 | COc1cc(O)c(CC=C(C)C)c(O)c1C(=O)/C=C/c1ccc(C(F)(F)F)cc1 | 6.5 µM | 11.1 µM | 6.8 µM | inhibition [1]: Active; IC50 [2]: 10.7 µM; IC50 [3]: 5.3 µM
33 | COc1cc(/C=C/C(=O)c2c(O)cc(O)cc2OC)ccc1O | > 50 µM | > 50 µM | > 50 µM | 
34 | COc1cc(O)cc(O)c1C(=O)/C=C/c1ccc(O)c(O)c1 | 28.7 µM | 11.8 µM | 21.3 µM | 
35 | COc1cc(OC)c(C(=O)/C=C/c2ccc(O)c(O)c2)c(OC)c1 | 27.5 µM | 8.2 µM | 15.8 µM | 
36 | COc1cc(OC)c(C(=O)/C=C/c2ccc(Cl)cc2)c(OC)c1 |  |  |  | inhibition [1]: Active
37 | COc1cc(OC)c(C(=O)/C=C/c2cccc([N+](=O)[O-])c2)c(OC)c1 |  |  |  | inhibition (Thioredoxin reductase [5]): Dose-dependent effect; IC50 [1]: 12.8 µM; inhibition (Thioredoxin reductase [6]): Dose-dependent effect; IC50 (Thioredoxin reductase [4]): 3.5 µM; inhibition [7]: inactive
38 | COc1cc(/C=C/C(=O)c2c(OC)cc(OC)cc2OC)cc(OC)c1 | 9 µM | 10.1 µM | 9.2 µM | 
39 | COc1cc(O)cc(O)c1C(=O)/C=C/c1ccc(C)cc1 | > 50 µM | > 50 µM | > 50 µM | 
40 | COc1cc(OC)c(C(=O)/C=C/c2ccc(N)cc2)c(OC)c1 | 45.2 µM | > 50 µM | > 50 µM | 
41 | COc1ccccc1/C=C/C(=O)c1c(O)cc(O)cc1OC | 15.3 µM | 47.7 µM | 43.6 µM | 
